Assay results as given in ChEMBL document CHEMBL4513216, “Probing the Open Global Health Chemical Diversity Library for Multistage-Active Starting Points for Next-Generation Antimalarials” (ACS Infect Dis, 2020).

assay: Toxicity liver stage against HepG2, at 10uM; format: cell-based; parameters: test concentration 10 uM, cell line HepG2-A16-CD81EGFP; conditions: human, HepG2-A16-CD81EGFP cells; read-out: INHIBITION
In short: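 Uninfected HepG2-A16-CD81EGFP cells, 3 × 10^3 per well, 1536-well, plated on prespotted compound at 10 μM final, parasite-free screening media added to match infected plates; puromycin 10 μM positive, DMSO 0.5% negative; run in parallel with 48 h PbLuc assay at 37 °C, 5% CO2; viability by CellTiter-Glo luminescence, normalized to controls.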

SMILES | cytotoxicity at 10 µM [%]
CC(C)Oc1cccc(C(=O)C2CCCN(C(=O)c3ccnn3C)C2)c1 (configuration not stated) | 1.3
O=C(NC(c1ccccc1)c1cccnc1)C1CC1 (configuration not stated) | 2.99
O=C(NC(c1ccc(Cl)cc1)c1cccnc1)C1CC1 (configuration not stated) | -3.94
CCN1CC(CN2CCOCC2)Oc2ncccc2C1=O (configuration not stated) | -1.1
COc1cc(C2CC(=O)Oc3cc(C)[nH]c(=O)c32)ccc1O (configuration not stated) | -8.64
CC(=O)CSc1sc2c(O)cc(=O)[nH]c2c1C(N)=O | -3.48
Cn1nc(C(=O)N2CCC(Oc3ccc(C#N)cn3)CC2)ccc1=O | -3.33
COCCNC(=O)c1ccc2ccc(N(C)CC3CC3)n2c1 | 0.375
Cn1ccc2c(cnc3nc(-c4ccncc4)nn32)c1=O | -4.17
Cn1cc(CNS(=O)(=O)c2cc(F)ccc2F)cn1 | -0.439
Cc1nc2[nH]cnc(Nc3ccn(C)n3)c-2n1 | 18.2
Cc1cn[nH]c1C1COCCN1Cc1cscn1 (configuration not stated) | 2.67
O=S1(=O)NC(c2ccnc(N3CCCCC3)n2)=Nc2ccccc21 | 18.3
COCCNc1ncc(-c2cccc(F)c2)c(-c2nccn2C)n1 | 13.4
COc1cccc(CN2CCC(Cc3cnc(CN(C)C)cn3)CC2)c1 | -2.82
O=C1CN(C(=O)CCn2c(C(F)(F)F)cc3cccnc32)CCN1 | -13
Cc1nc(Nc2nnc(C)s2)cc(C2CCCN2c2ccncn2)n1 (configuration not stated) | -14.3
Cc1cccc(C(=O)N2C[C@@H]3CC[C@H](Oc4cccc(F)c4)[C@@H]3C2)n1 | -14.7
CC(C)CCN1CCC2(CC1)NCc1ccccc1NC2=O | 3.46
CN(C)S(=O)(=O)NC1CC(=O)N(c2ccccc2Cl)C1 (configuration not stated) | 3.57
CC(C)(C)CNC(=O)c1ccc(C(=O)O)cc1 | -8.17
COc1ccc(CNc2nc(C3CC3)no2)cc1OC | 4.44
Cc1[nH]nc2ncc(C(=O)N3CCN(CC(O)C(C)(C)C)CC3)cc12 (configuration not stated) | 4.41

SMILES | cytotoxicity at 10 µM [%]
O=C(NCCc1cc(F)ccc1F)NC(CO)c1ccccc1 (configuration not stated) | 8.78
COc1ccccc1NC(=O)CC(C)NCc1scnc1C (configuration not stated) | 0.686
Cc1cc(C)c(CNC(=O)NCCNc2ncccn2)c(=O)[nH]1 | -49.4
COC(=O)c1oc(CNC(C)(C)c2ccc3c(c2)OCO3)cc1C | 4.47
CCCNC(=O)NCc1nc(C)c(C)o1 | 5.19
CC1CN(C(=O)C2(c3ccc(F)cc3F)CCOCC2)CCO1 (configuration not stated) | -4.84
Cc1ccc(-n2cnnn2)cc1NCC(=O)Nc1cc(F)ccc1F | 6.23
O=S(=O)(CCN1CCCCC1Cn1cccn1)c1ccccc1 (configuration not stated) | -8.66
FC(F)(F)C1CCc2nnc(CNCc3cccs3)n2C1 (configuration not stated) | 2.9
NC(=O)CCCNC(=O)c1cc(Br)c2c(c1)OCCO2 | 9.31
CCN(CC)C(=O)CCCNC(=O)Cc1nc(-c2ccco2)oc1C | 1.57
Cc1cc(C2CN(CC(=O)NCc3ccco3)CCO2)ccc1F (configuration not stated) | 4.29
Cc1cc(C)n(-c2ccc(N3CCCSCC3)nc2)n1 | -2.08
Cc1cc(Br)oc1C(=O)N1CCC(N(C)C)CC1 | -4.71
COc1ccc(-c2nc(CN3CC(n4cccn4)C3)no2)cc1 | -3.08
COCCN(Cc1cccnc1)S(=O)(=O)c1ccc(F)cc1C | -5.06
CCCS(=O)(=O)N1CCC(Oc2ccc(C#N)cc2)CC1 | 3.82
CN1CC(NC(=O)CCCc2cc(Cl)sc2Cl)CCC1=O (configuration not stated) | -5.01
CCc1nc(C(=O)N2CCN(C(=O)CCc3ccccc3)CC2)c[nH]1 | 5.92
COc1cccc(CN(C)Cn2nc(C(C)(C)C)ccc2=O)c1 | 1.12
CCc1ncncc1C(=O)Nc1ccc2ccn(CCN(C)C)c2c1 | 6.11
Cc1n[nH]c(C)c1NC(=O)CN(CC(O)c1ccc(F)cc1)C1CC1 (configuration not stated) | -7.3
CCC(NC(=O)NCc1cc(Cl)ccc1OC)c1noc(C)n1 (configuration not stated) | 4.06

SMILES | cytotoxicity at 10 µM [%]
CCOc1ccc(OC2CCCN(c3cnn(C)c3)C2=O)cc1 (configuration not stated) | 0.118
CCN1CCOC(CNc2nccc(OC)n2)C1 (configuration not stated) | -0.572
CCC(SC)C(=O)N1CCC(n2ccnn2)CC1 (configuration not stated) | -41.5
c1ccc(CN2CCC(NCCc3ccc4c(c3)CCO4)CC2)nc1 | 3.73
CCSCCC(=O)NC1CCN(C(C)c2ccccc2)CC1 (configuration not stated) | -1.22
CCOCCC(=O)N1CC(=O)Nc2cc(Br)ccc21 | 6.87
Cc1cnn(C2CN(Cc3nnc(-c4ccccc4Cl)o3)C2)c1 | -2.76
CCC(C)(C)CC(=O)NC(C)C(=O)Nc1ccc(-n2cncn2)cc1 (configuration not stated) | 3.47
COc1ccccc1N1CCC(CNCc2c(C)nn(C)c2OC)C1 (configuration not stated) | 5.28
COCCOCC(=O)N(C)Cc1ccc(OCc2cccs2)cc1 | 4.38
O=S(=O)(CC1CCCCO1)Nc1cc(F)ccc1-n1cccn1 (configuration not stated) | 7.71
COC[C@@H]1CCC[C@]12CN(S(=O)(=O)c1cn(C)cn1)CCO2 | 4.06
Cn1c2c(c(=O)n1C)CN(C(=O)c1ccncc1F)CCC2 | -95
Cc1cnc(N2CCOC3(COCCN(c4nccs4)C3)C2)nc1 (configuration not stated) | -114
COCC(=O)NCc1cc(=O)n2c(n1)CN(Cc1cccs1)CCC2 | -96.5
CC(C)c1nccc([C@H]2C[C@@H]3CCN(Cc4ccoc4)C[C@H]3O2)n1 | -4.45
COCC(=O)N1CCC2(CC1)CC(CC(=O)NC1CC1)c1ccccc12 (configuration not stated) | 0.873
Nc1ccnc(N2CCCC(CCc3ccccc3)(C(=O)O)C2)n1 (configuration not stated) | 3.33
CN(CCO)Cc1nnc(C2CCN(C(=O)c3cccn3C)CC2)n1C | -0.537
c1ccc2c(c1)CN(c1ncnc3c1CCNC3)CCO2 | 3.13
COc1ccccc1CCC(=O)N1CCCC(OCc2cccnc2)C1 (configuration not stated) | 2.98
Cc1nnc(N2CCCC(C(=O)c3cccc(Cl)c3)C2)o1 (configuration not stated) | 6.14
Cc1cccnc1CCNCC1(O)CCCN(CC2CCCCC2)C1=O (configuration not stated) | -203

SMILES | cytotoxicity at 10 µM [%]
O=C(NCc1noc(C2CCCO2)n1)c1cn2ccsc2n1 (configuration not stated) | -3.77
CC(C)(C)SCCNC(=O)[C@@]12CNC[C@@H]1CN(S(C)(=O)=O)C2 | 0.251
O=C(N1CCC2(CC1)[C@H](O)C[C@@H]2O)C1(c2ccccc2F)CC1 | 6.1
CNCCNc1ccc(-c2nc(-c3cccc(OC)c3OC)no2)cn1 | -2.4
CC(C)(O)c1cn(C2CCN(c3ncccc3Cl)CC2)nn1 | -46.4
Cc1cnccc1N1CCN(C[C@]2(O)CCCN3CCCC[C@@H]32)CC1 | 10.4
COc1ccc(Cc2c(O)nc(SC)n(-c3ccccc3)c2=O)cc1 | 1.76
CCn1nc(CC(C)C)cc1C(=O)N1CCC(n2cnnc2)CC1 | -7.71
OCC1CCCCN1CCCNCc1cc(O)c2cc(F)ccc2n1 (configuration not stated) | -39.2
Fc1ccc(CN2CCCC3(CCN(Cc4ncc[nH]4)C3)C2)cc1F (configuration not stated) | -12
Cc1cccc(-c2ncc(CNC(C)Cc3ncccc3C)cn2)c1 (configuration not stated) | -13.2
Cc1nc(CC(=O)N(CCN2CCOCC2)Cc2ccco2)c(C)s1 | -3.71
CCOc1ncccc1C(=O)N1CCN(C)C2(CCN(C)CC2)C1 | -0.351
CCCOC1CCCN(C(=O)c2ccc(S(N)(=O)=O)cc2)C1 (configuration not stated) | -13.6
Cc1cc(Nc2nc(C)cs2)nc(C2CCCCN2CCO)n1 (configuration not stated) | 1.8
O=C(c1cnccn1)N1CCN(Cc2cscn2)CC1 | -8.36
Cn1c(C2CC2)nc2c1CCN(Cc1nc(-c3ccsc3)no1)C2 | 8.73
CCn1cc(NC(=O)NCC(c2ccsc2)N(C)C)cn1 (configuration not stated) | -8.01
COCCOc1ccc(CNCC2CNc3cc(C)nn3C2)cn1 (configuration not stated) | -10.7
Cc1nc(C2CCCN(C(=O)Cn3ccccc3=O)C2)sc1C (configuration not stated) | 1.5
O=C(NCCNC(=O)c1scnc1Cl)c1cccs1 | -9.44
CCOCCN1CCN(Cc2cccc(C(=O)N(C)C)c2)CC1CC (configuration not stated) | -5.83
CCN1CCN(c2ccc(CNC(=O)c3cc(C)on3)cn2)CC1 | -11

SMILES | cytotoxicity at 10 µM [%]
CC(=O)NCCNC(=O)CN1CCOC(Cn2cc(C)cn2)C1 (configuration not stated) | -4.44
CCc1n[nH]c(C2CN(CCS(C)(=O)=O)CCO2)n1 (configuration not stated) | -18
Cn1ccc(CN2CCC(Oc3ccccc3)CC2)cc1=O | -3.71
Cc1noc(C(C)C)c1C(=O)NCc1cc(F)cc(F)c1 | -5.54
CCN1CCOC(CNCc2ccccc2OCc2ccccn2)C1 (configuration not stated) | -10.1
CCOc1cc(C(=O)N2CCCC(c3cc(C(N)=O)[nH]n3)C2)ccn1 (configuration not stated) | -7.37
O=c1[nH]c(CCN2CCCC(Cn3cncn3)C2)nc2ccccc12 (configuration not stated) | -8.62
Cc1cc(C)n(CC2CN(Cc3nc(-c4ccoc4)no3)CCO2)n1 (configuration not stated) | -8.13
CCN1C(=O)CCC12CCC(NC(=O)NCc1cccnc1)CC2 (configuration not stated) | -104
Cc1ccc2c(n1)N(C)CCN(CCN1CCCC1)C2 | -8.84
COCCN1CCCC12CCN(Cc1cccnc1OC)CC2 | 15.4
CN(C)CCN1CCOCC2(C1)CN(Cc1ccsc1)CCO2 (configuration not stated) | -0.439
Cc1ccc(CN2CCC3(CCCN3S(C)(=O)=O)CC2)s1 | -113
CN(C)C[C@@H]1C[C@@H]2CN(C(=O)c3ccoc3)CC[C@@H]2N1CC1CC1 | 6.71
COCCN1CCCn2c(nc(CNS(C)(=O)=O)cc2=O)C1 | -110
Cc1noc(C)c1CN1CCc2ncc(Cn3cccn3)n2CC1 | 2.65
COCC(=O)NCc1cc(=O)n2c(n1)CN(Cc1ccccc1)CCC2 | -103
Cc1noc(C)c1CN1C[C@@H]2C[C@H](C(=O)NCC3CC3)N(C)[C@@H]2C1 | -1.24
Cc1nnc(CN2CCC3(CCC(=O)N(C4CCC(O)CC4)C3)CC2)o1 (configuration not stated) | -8.23
CC(C)(C)c1ccc(OCC(N)=O)c(CN2C[C@H]3CC(O)C[C@H]3C2)c1 (some centres not stated) | -5.28
